From PubChem BioAssay
Calls of active or inactive are those of the source.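 Rule for the calls, unless noted: active = GFP response above 150% of the DMSO level; inconclusive = fewer than 70 events counted for a yeast strain; inactive = the rest.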

What was measured:
[1] = RPL19A-GFP modulators, yeast TOR pathway, confirmation, cell-based, S. cerevisiae, flow cytometry, cherry picks, mother/daughter gates (AID 2270;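 active = GFP response below 50% of the DMSO control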); conditions: S. cerevisiae RPL19A-GFP strain, 3 h, at 10 µM, stronger effect = lower value, 100 = same GFP as DMSO wells
[2] = LAP4-GFP expression modulators in yeast, confirmation, cell-based, cherry picks, flow cytometry, mother/daughter gates (AID 2271;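 active = GFP response above 150% of the DMSO control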;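 note: ratio of sample to DMSO plate mean so 100% equals DMSO level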); conditions: S. cerevisiae LAP4-GFP strain, 3 h, at 10 µM, stronger effect = higher value, 100 means same as DMSO control
Method in brief: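 Measured by: GFP by flow cytometry. Test system: GFP-fusion yeast strain. Input: yeast cells seeded at OD600 of 0.2. Timing: 30 °C, 3 h compound incubation, rotating. Buffer or medium: synthetic complete medium for yeast. Benchmarks: DMSO-only negative wells, rapamycin 400 ng/mL positive wells. Compound: 10 µM single dose.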

[3] = modulators of MEP2-GFP levels in yeast, confirmation, S. cerevisiae, flow cytometry GFP, cherry picks (AID 2272;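 active = GFP response above 150% of the DMSO control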;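 note: ratio of well signal to plate DMSO mean so 100% equals DMSO level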); conditions: S. cerevisiae MEP2-GFP strain, 3 h, at 10 µM, stronger effect = higher value
[4] = AGP1-GFP expression modulators, hit retest, confirmation, cell-based, flow cytometry, S. cerevisiae, cherry picks (AID 2273);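 note: median GFP channel fluorescence over the whole cell population gate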; conditions: S. cerevisiae AGP1-GFP strain, 3 h, at 10 µM
[5] = modulators of CIT2-GFP expression in yeast, confirmation, S. cerevisiae, GFP fusion, cherry picks, mother/daughter gates (AID 2274); conditions: S. cerevisiae CIT2-GFP strain, flow cytometry, 3 h, at 10 µM, stronger effect = higher value
[6] = measured here: daughter cell gate
[7] = measured here: mother cell gate
[8] = measured here: daughter cell gate response
[9] = measured here: mother cell gate response

Row | SMILES | GFP response vs DMSO [1] | GFP response vs DMSO [1, 6] | GFP response vs DMSO [1, 7] | GFP response relative to DMSO [2] | GFP response relative to DMSO [2, 8] | GFP response relative to DMSO [2, 9] | GFP response vs DMSO [3] | GFP response, % of DMSO [4] | GFP response, % of DMSO [5] | GFP response, % of DMSO [5, 6] | GFP response, % of DMSO [5, 7]
1 | Cc1ccc(/C=C/C(=O)c2ccccc2)cc1 | 97.4% (inactive) | 96.7% | 98.3% | 100% (inactive) | 102% | 99.5% | 99.5% (inactive) | 102% (inactive) | 102% (inactive) | 100% | 99.1%
2 | Cc1ccc(/C=c2\sc3nc(-c4cccs4)nn3c2=O)o1 | 98.6% (inactive) | 95.9% | 95.4% | 128% (inactive) | 117% | 131% | 163% (inactive) | 95.4% (inactive) | 104% (inactive) | 101% | 104%
3 | Cc1ccn2c(NC3CCCCC3)c(-c3cccc(-c4cccc(Cl)c4)c3)nc2c1 | 95% (inactive) | 92.1% | 95.8% | 110% (inactive) | 102% | 112% | 108% (inactive) | 92.5% (inactive) | 93.5% (inactive) | 98.3% | 88.6%
4 | Cc1ccc(CCN2CC(C(=O)NCCCN(C)Cc3ccccc3)CC2=O)cc1 (configuration not stated) | 99.1% (inactive) | 99.3% | 98% | 101% (inactive) | 104% | 100% | 101% (inactive) | 103% (inactive) | 98.6% (inactive) | 103% | 96%
5 | COc1cccc(C(=O)N/N=C(\CC(C)C)c2ccccc2)c1 | 97.8% (inactive) | 97% | 97.7% | 100% (inactive) | 101% | 102% | 103% (inactive) | 98.4% (inactive) | 101% (inactive) | 103% | 103%
6 | CC(C)C(=O)NC(c1cccs1)c1cc([N+](=O)[O-])c2cccnc2c1O (configuration not stated) | 95.8% (inactive) | 95.2% | 95.8% | 101% (inactive) | 99.1% | 99.4% | 94.7% (inactive) | 101% (inactive) | 98.8% (inactive) | 101% | 99.3%
7 | COc1cccc(-c2nnc(NC(=O)c3ccc(S(=O)(=O)N(CC(C)C)CC(C)C)cc3)o2)c1 | 99.7% (inactive) | 99.8% | 100% | 98.8% (inactive) | 97.9% | 97.5% | 102% (inactive) | 101% (inactive) | 102% (inactive) | 102% | 101%
8 | O=C(Nc1ccc(S(=O)(=O)N2CCOCC2)cc1)c1ccc([N+](=O)[O-])cc1Cl | 99.6% (inactive) | 101% | 99.7% | 94.1% (inactive) | 94.4% | 94% | 102% (inactive) | 91.7% (inactive) | 101% (inactive) | 103% | 99.7%
9 | O=C(O)c1ccn2c(C(=O)c3ccccc3)c(-c3ccccc3)cc2c1 | 91.1% (inactive) | 88.6% | 95.4% | 113% (inactive) | 112% | 116% | 94.1% (inactive) | 88.2% (inactive) | 96.9% (inactive) | 95.4% | 97.3%
10 | CCOC(=O)/C(=N\NC(=O)c1ccccc1)c1ccccc1 | 97.2% (inactive) | 95.7% | 98.1% | 107% (inactive) | 105% | 106% | 104% (inactive) | 96.5% (inactive) | 101% (inactive) | 100% | 99.1%
11 | C=CCOc1ccc(/C=C2\N=C(C)OC2=O)cc1OC | 105% (inactive) | 107% | 103% | 137% (inactive) | 136% | 136% | 119% (inactive) | 94.5% (inactive) | 103% (inactive) | 106% | 99.7%
12 | O=C(CNC(=O)c1ccncc1)N/N=C/c1cccc([N+](=O)[O-])c1 | 99.2% (inactive) | 98.6% | 99.4% | 97.9% (inactive) | 97.6% | 98.3% | 105% (inactive) | 94.7% (inactive) | 99.7% (inactive) | 101% | 99.7%
13 | Cc1ccc(N2CC(C(=O)OCc3nnc(-c4ccccc4)o3)CC2=O)cc1 (configuration not stated) | 100% (inactive) | 102% | 101% | 102% (inactive) | 104% | 101% | 106% (inactive) | 96.2% (inactive) | 104% (inactive) | 104% | 103%
14 | Cc1ccc(CN2CCSc3sccc3C2=O)cc1 | 84.4% (inactive) | 83.1% | 85.5% | 142% (inactive) | 130% | 145% | 96.8% (inactive) | 97.1% (inactive) | 75.5% (inactive) | 72.1% | 76%
15 | CN(C)CCCNc1cc(C(C)(C)C)nc2c(-c3ccc(Cl)cc3)cnn12 | 93.6% (inactive) | 89% | 94.2% | 116% (inactive) | 107% | 118% | 114% (inactive) | 107% (inactive) | 93.1% (inactive) | 94% | 92.6%
16 | COC(=O)Cn1cc(/C=C/c2cc[n+](C)cc2)c2ccccc21 | 99.3% (inactive) | 99.3% | 98.2% | 97.7% (inactive) | 99% | 98.4% | 112% (inactive) | 104% (inactive) | 104% (inactive) | 105% | 104%
17 | CC1(C)CC(=O)C(C(C2=C(O)CC(C)(C)CC2=O)c2cccs2)C(=O)C1 (configuration not stated) | 100% (inactive) | 103% | 101% | 100% (inactive) | 102% | 100% | 97.5% (inactive) | 94.3% (inactive) | 101% (inactive) | 102% | 99.1%
18 | CCCc1nnc(N2C(=O)c3cccc4cccc(c34)C2=O)s1 | 103% (inactive) | 103% | 102% | 115% (inactive) | 104% | 113% | 103% (inactive) | 108% (inactive) | 113% (inactive) | 106% | 115%
19 | CCOC(=O)Cc1csc(NC(=O)c2sc3nc4c(C)cc(C)cc4cc3c2N)n1 | 104% (inactive) | 96.7% | 97.7% | 84.2% (inactive) | 89.5% | 92.1% | 109% (inactive) | 97.2% (inactive) | 115% (inactive) | 110% | 118%
20 | Cc1cc(N2CCCCC2)n2nc(C)c(-c3ccccc3)c2n1 | 99.7% (inactive) | 97.3% | 100% | 95% (inactive) | 97.2% | 96.2% | 97.8% (inactive) | 95% (inactive) | 97.8% (inactive) | 96.5% | 97.7%
21 | N/C(=N\OC(=O)c1cc(Br)ccc1Cl)c1ccccn1 | 101% (inactive) | 98.7% | 97.7% | 133% (inactive) | 125% | 135% | 110% (inactive) | 93.2% (inactive) | 112% (inactive) | 105% | 114%
22 | Cc1ccc(S(=O)(=O)CC#CCOC(=O)c2ccc([N+](=O)[O-])cc2)cc1 | 105% (inactive) | 107% | 103% | 140% (inactive) | 132% | 148% | 105% (inactive) | 111% (inactive) | 97.2% (inactive) | 100% | 90.8%
23 | CCOC(=O)c1ccc(NC(=O)CCc2nc(-c3ccccc3)no2)cc1 | 97.3% (inactive) | 97% | 97.5% | 107% (inactive) | 107% | 108% | 106% (inactive) | 99.3% (inactive) | 101% (inactive) | 101% | 98.2%
24 | O=C(COc1ccccc1)N1CCN(c2ncnc3c2cnn3-c2ccccc2)CC1 | 98.7% (inactive) | 98.4% | 98.6% | 104% (inactive) | 102% | 105% | 101% (inactive) | 97.3% (inactive) | 98.6% (inactive) | 103% | 98.2%
25 | Cc1noc2ncnc(Sc3ccc(Cl)cc3)c12 | 96.6% (inactive) | 94.9% | 97.2% | 140% (inactive) | 130% | 141% | 102% (inactive) | 94.7% (inactive) | 104% (inactive) | 101% | 102%
26 | CCCc1[nH]nc2c1C(c1ccc(Br)s1)C(C#N)=C(N)O2 (configuration not stated) | 96.2% (inactive) | 96.7% | 95.4% | 137% (inactive) | 136% | 137% | 122% (inactive) | 105% (inactive) | 101% (inactive) | 101% | 102%
27 | C=CCN1C(=O)C2(C(C#N)=C(N)Oc3n[nH]c(CCC)c32)c2ccccc21 (configuration not stated) | 100% (inactive) | 99.8% | 102% | 97.4% (inactive) | 100% | 98.3% | 100% (inactive) | 102% (inactive) | 100% (inactive) | 98.1% | 102%
